This is an account of results in publication PMC5333931 (ACS chemical neuroscience, 2016).

Assay [1] addresses T1, 5-HT2A receptors (Homo sapiens, UniProt P28223). The class given is cell-based. As to conditions: 10 µM compound, 1 µM 5-HT, TEVC.
Assay [2] concerns the target T1, 5-HT2A receptors. The assay can be described thus: Intracellular Ca2+ release. The class given is cell-based.
Assay [3] has as its target T1, 5-HT2A receptors. Kind of assay: [3H]ketanserin competition binding in HEK293 cell membrane preparations. The conditions noted are these: for fold lower binding affinity than risperidone (1): [3H]ketanserin, HEK293 membranes.
For assay [4], the system named is 5-HT2 receptor. As to conditions: 5-HT-induced inositol phosphate production; cited from earlier work.
Assay [5] concerns the target T1, 5-HT2A receptors. The assay can be described thus: TEVC, compounds alone. Format: cell-based. Summed up: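 Xenopus oocytes were injected with 2 ng 5-HT2A receptor plus 2 ng GIRK4* and held at 18 °C for 1–4 days. Basal GIRK4* current was taken per trace as the inward current difference with versus without 3 mM BaCl2. Read-out was current inhibition.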
The subject of assay [6] is 5-HT2 receptor. As to conditions: rats, drug discrimination; cited from earlier work.
The next assay addresses T2, GIRK4* channel (Homo sapiens, UniProt P48544, S143T).
T2 sequence (P48544 1-419 S143T): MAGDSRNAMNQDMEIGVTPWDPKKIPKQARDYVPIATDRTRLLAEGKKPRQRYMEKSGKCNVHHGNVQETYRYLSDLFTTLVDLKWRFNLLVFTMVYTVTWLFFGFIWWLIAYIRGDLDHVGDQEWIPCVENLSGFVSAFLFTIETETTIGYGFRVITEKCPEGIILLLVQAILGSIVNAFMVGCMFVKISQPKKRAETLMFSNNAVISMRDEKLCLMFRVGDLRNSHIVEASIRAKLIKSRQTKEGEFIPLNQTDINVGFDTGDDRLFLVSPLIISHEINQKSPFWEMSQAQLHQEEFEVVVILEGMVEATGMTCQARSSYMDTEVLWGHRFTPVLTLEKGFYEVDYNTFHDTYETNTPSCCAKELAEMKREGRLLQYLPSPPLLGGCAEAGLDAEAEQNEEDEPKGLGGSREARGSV
The assay can be described thus: TEVC, oocytes expressing GIRK4* alone versus GIRK4* and 5-HT2A receptors. The class given is cell-based. As to conditions: 50 µM or higher; suggests direct inhibition of GIRK4* channel.

Some results are limits rather than exact numbers.

T1 sequence (P28223 whole entry): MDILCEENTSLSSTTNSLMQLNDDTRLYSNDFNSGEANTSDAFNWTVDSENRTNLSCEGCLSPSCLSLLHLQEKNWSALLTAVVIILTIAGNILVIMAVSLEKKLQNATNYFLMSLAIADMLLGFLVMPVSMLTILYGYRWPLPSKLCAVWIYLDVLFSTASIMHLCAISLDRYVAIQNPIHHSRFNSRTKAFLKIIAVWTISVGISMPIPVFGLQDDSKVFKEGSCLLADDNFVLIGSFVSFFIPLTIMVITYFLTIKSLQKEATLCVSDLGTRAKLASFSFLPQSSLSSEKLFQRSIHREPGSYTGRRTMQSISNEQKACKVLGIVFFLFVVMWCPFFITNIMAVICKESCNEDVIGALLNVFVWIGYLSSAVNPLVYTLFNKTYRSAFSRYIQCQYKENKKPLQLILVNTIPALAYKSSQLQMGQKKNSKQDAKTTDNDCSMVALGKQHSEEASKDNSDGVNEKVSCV

One may read the IC50 as the concentration needed to halve the response being measured. Low readings indicate greater potency, high ones weaker potency. For the compound `CN1CCC(c2noc3cc(F)ccc23)CC1.Cl` [compound 4, 6-Fluoro-3-(1-methylpiperidin-4-yl)benzisoxazole Hydrochloride], the “antagonism of 5-HT responses at highest concentration tested” value (“antagonism of 5-HT responses” below) at 5-HT2A receptors [1] was “significant inhibition”. For the same compound, on 5-HT2A receptors [2], the half-inhibitory concentration (IC50) worked out at 7.4 ± 1.45 µM. Moreover, at 5-HT2A receptors [3], the “binding affinity relative to risperidone” value was “half that of risperidone” and the “fold lower binding affinity than risperidone (1)” value is 2- to 8 fold.
On to `Fc1ccc2c(C3CCNCC3)noc2c1` [compound 5, 6-fluoro-3-(piperidin-4-yl)benzisoxazole], for which the “antagonism of 5-HT responses” value on 5-HT2A receptors [1] was “significant inhibition”. Also, in the assay on 5-HT2 receptor [4], the “antagonist action in vitro” value is recorded as “potent 5-HT2 receptor antagonist”. Also, on 5-HT2A receptors [2], it took 20.1 ± 2.24 µM to reach half-maximal inhibition (IC50). The “agonism of compound alone” value at 5-HT2A receptors [5] (concentrations tested up to 50 µM) was “did not exhibit significant agonism”. The “antagonist action in vivo” value in the assay with 5-HT2 receptor [6] was “potent 5-HT2 receptor antagonist”. For the same compound, at 5-HT2A receptors [3], the “fold lower binding affinity than risperidone (1)” value was 13.5 fold.
Usually Ki stands for the dissociation constant of the complex between target and ligand, obtained from inhibition or displacement. Low readings indicate higher affinity, high ones lower affinity. On to `Cl.O=C(CCCN1CCC(c2noc3cc(F)ccc23)CC1)N1CCCCC1` [compound 2, 4-(4-(6-Fluorobenzisoxazol-3-yl)piperidin-1-yl)-1-(piperidin-1-yl)butan-1-one Hydrochloride], for which the “current inhibition in oocytes expressing GIRK4* alone versus GIRK4* and 5-HT2A receptors” value at GIRK4* channel is on record as “no significant differences”. Also, half-maximal inhibition against 5-HT2A receptors [2] (IC50) required 16.7 ± 1.39 µM. The same compound displayed an inhibition constant Ki on 5-HT2A receptors [3] of 0.0398 µM.
With `Cl.Fc1ccc2c(C3CCN(CCCCN4CCCCC4)CC3)noc2c1` [compound 3], the “current inhibition in oocytes expressing GIRK4* alone versus GIRK4* and 5-HT2A receptors” value at GIRK4* channel was “no significant differences”. For the same compound, the “antagonism of 5-HT responses” value at 5-HT2A receptors [1] is listed as “no significant effects”. In addition, on 5-HT2A receptors [5] (oocytes, no 5-HT), the “concentration yielding significant current inhibition by compound alone” value is recorded as no less than 5 µM.
